Test results reported in ChEMBL document CHEMBL6071171, “Molecular Mechanisms of Methamphetamine-Induced Addiction via TAAR1 Activation” (J Med Chem, 2024).
Substitutions are numbered along the chain they refer to. Calls of active or inactive are those of the source. The rule behind the calls is not given here.

Columns and labels:
Assay type in all cases: cell-based
[1] = system: T1, Trace amine-associated receptor 1 (Homo sapiens), Q96RJ0 [F186A]; assay: Agonist activity against TAAR1 F186A mutant (unknown origin) expressed in HEK293 cells assessed as increase in cAMP accumulation incubated for 30 mins by HTRF assay
T1 sequence (whole entry): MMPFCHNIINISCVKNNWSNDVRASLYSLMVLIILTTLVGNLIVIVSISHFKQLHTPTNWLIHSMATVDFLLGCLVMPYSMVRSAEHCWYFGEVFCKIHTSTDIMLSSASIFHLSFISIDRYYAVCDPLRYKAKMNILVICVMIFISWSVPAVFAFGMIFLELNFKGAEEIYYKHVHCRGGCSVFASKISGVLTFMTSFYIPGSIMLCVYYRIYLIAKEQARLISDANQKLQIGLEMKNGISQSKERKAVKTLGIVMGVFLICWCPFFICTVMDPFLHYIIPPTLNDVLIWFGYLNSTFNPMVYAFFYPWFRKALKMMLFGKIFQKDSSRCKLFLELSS
Method in brief: (§1)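 HEK293 cells harvested 48 h after transfection with plasmid at 1 μg mL–1; 8000 cells per well incubated 30 min at 37 °C with agonist over 10–4 to 10–10 M. cAMP read by HTRF (d2-cAMP plus Eu-cryptate antibody, 1 h room temperature; excitation 330 nm, emission 620/665 nm). pEC50 and Emax from dose–response curves; mean ± s.e.m. of three independent experiments, each in technical triplicate.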

[2] = system: T2, Trace amine-associated receptor 1 (Homo sapiens), Q96RJ0 [V184A]; assay: Agonist activity against TAAR1 V184A mutant (unknown origin) expressed in HEK293 cells assessed as increase in cAMP accumulation incubated for 30 mins by HTRF assay; method in brief: as §1
T2 sequence (whole entry): T1 sequence (whole entry) with V184A, A186F

[3] = system: T3, Trace amine-associated receptor 1 (Homo sapiens), Q96RJ0 [F268A]; assay: Agonist activity against TAAR1 F268A mutant (unknown origin) expressed in HEK293 cells assessed as increase in cAMP accumulation incubated for 30 mins by HTRF assay; conditions: filed as agonist; method in brief: as §1
T3 sequence (whole entry): T1 sequence (whole entry) with A186F, F268A

[4] = system: T4, Trace amine-associated receptor 1 (Homo sapiens), Q96RJ0 [D103A]; assay: Agonist activity against TAAR1 D103A mutant (unknown origin) expressed in HEK293 cells assessed as increase in cAMP accumulation incubated for 30 mins by HTRF assay; method in brief: as §1
T4 sequence (whole entry): T1 sequence (whole entry) with D103A, A186F

[5] = system: T5, Trace amine-associated receptor 1 (Homo sapiens), Q96RJ0 [F195A]; assay: Agonist activity against TAAR1 F195A mutant (unknown origin) expressed in HEK293 cells assessed as increase in cAMP accumulation incubated for 30 mins by HTRF assay; method in brief: as §1
T5 sequence (whole entry): T1 sequence (whole entry) with F185A, A186F

[6] = system: T6, Trace amine-associated receptor 1 (Homo sapiens), Q96RJ0 [W264A]; assay: Agonist activity against TAAR1 W264A mutant (unknown origin) expressed in HEK293 cells assessed as increase in cAMP accumulation incubated for 30 mins by HTRF assay; method in brief: as §1
T6 sequence (whole entry): T1 sequence (whole entry) with A186F, W264A

[7] = system: T7, Trace amine-associated receptor 1 (Homo sapiens), Q96RJ0 [Y294A]; assay: Agonist activity against TAAR1 Y294A mutant (unknown origin) expressed in HEK293 cells assessed as increase in cAMP accumulation incubated for 30 mins by HTRF assay; method in brief: as §1
T7 sequence (whole entry): T1 sequence (whole entry) with A186F, Y294A

[8] = system: T8, Trace amine-associated receptor 1 (Homo sapiens), Q96RJ0 [I290A]; assay: Agonist activity against TAAR1 I290A mutant (unknown origin) expressed in HEK293 cells assessed as fold increase in cAMP accumulation incubated for 30 mins by HTRF assay relative to control; conditions: filed as agonist
T8 sequence (whole entry): T1 sequence (whole entry) with A186F, I290A

[9] = system: T9, Trace amine-associated receptor 1 (Homo sapiens), Q96RJ0 [I104A]; assay: Agonist activity against TAAR1 I104A mutant (unknown origin) expressed in HEK293 cells assessed as increase in cAMP accumulation incubated for 30 mins by HTRF assay; method in brief: as §1
T9 sequence (whole entry): T1 sequence (whole entry) with I104A, A186F

[10] = system: T10, Trace amine-associated receptor 1 (Homo sapiens), Q96RJ0 [G293A]; assay: Agonist activity against TAAR1 G293A mutant (unknown origin) expressed in HEK293 cells assessed as increase in cAMP accumulation incubated for 30 mins by HTRF assay; method in brief: as §1
T10 sequence (whole entry): T1 sequence (whole entry) with A186F, G293A

[11] = system: T11, Trace amine-associated receptor 1 (Homo sapiens), Q96RJ0 [F267A]; assay: Agonist activity against TAAR1 F267A mutant (unknown origin) expressed in HEK293 cells assessed as increase in cAMP accumulation incubated for 30 mins by HTRF assay; method in brief: as §1
T11 sequence (whole entry): T1 sequence (whole entry) with A186F, F267A

SMILES	Activity [1]	Activity [2]	Activity [3]	Activity [4]	Activity [5]	Activity [6]	Activity [7]	fold change (FC) [8]	Activity [9]	Activity [10]	Activity ([2]; filed as agonist)	Activity [11]
NCCc1ccccc1	inactive	inactive	Active	–	–	–	–	–	–	–	–	–
CN[C@@H](C)Cc1ccccc1	inactive	–	Active	inactive	inactive	inactive	inactive	6	inactive	inactive	Active	inactive
